This note sets out measurements from ChEMBL document CHEMBL1155155, “Single-dose pharmacokinetics of intravenous itraconazole and hydroxypropyl-beta-cyclodextrin in infants, children, and adolescents” (Antimicrob Agents Chemother, 2007).

Data set [1] can be described thus: AUC (0 to 24 hrs) in human at risk for fungal infection at 2.5 mg/kg, iv in 0.1 g/kg hydroxypropyl-beta-cyclodextrin administered as single dose. Format: ADME, organism-based. Also noted: time < 24 hr, dose 2.5 mg/kg, route intravenous. To be noted: plasma. An outline of the steps:
(§1)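 Single 1-h IV infusion. Plasma sampled from the contralateral limb predose and at 1–120 h (>2 y) or 1–96 h (<2 y). Itraconazole was extracted with internal standard and quantified by C18 HPLC with UV 263 nm detection, linear range 2–2,000 ng/ml. Noncompartmental analysis: Cmax by inspection, AUC0-24 by trapezoidal rule, AUC extrapolated via λz, CL and Vz from AUC0-∞.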

The nature of data set [2]: Clearance in adolescents of >12-16 yrs age at risk for fungal infection at 2.5 mg/kg, iv in 0.1 g/kg hydroxypropyl-beta-cyclodextrin administered as single dose. Type of data set: ADME, organism-based. Also on record: dose 2.5 mg/kg, route intravenous. To be noted: human, in vivo. An outline of the steps: as §1
Data set [3] concerns Homo sapiens. The data set is described as follows: Cmax in human at risk for fungal infection assessed as hydroxyitraconazole level at 2.5 mg/kg, iv in 0.1 g/kg hydroxypropyl-beta-cyclodextrin administered as single dose. Type of data set: ADME, organism-based. Also noted: dose 2.5 mg/kg, route intravenous. As to conditions: in vivo. An outline of the steps:
(§2)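 Single constant-rate IV infusion over 1 h. Heparinised venous plasma was drawn predose and at 1–120 h (>2 yr) or 1–96 h (<2 yr, randomised to the itraconazole/metabolite arm), then stored at –20°C. Analysis used borate-buffered liquid-liquid extraction with internal standard, C18 HPLC and UV detection at 263 nm, linear 5–5,000 ng/ml. Individual Cmax was read by visual inspection, noncompartmental.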

The test system of data set [4] is Homo sapiens. The experiment in a line: Tmax in human at risk for fungal infection assessed as hydroxyitraconazole level at 2.5 mg/kg, iv in 0.1 g/kg hydroxypropyl-beta-cyclodextrin administered as single dose. Format: ADME, organism-based. Also noted: dose 2.5 mg/kg, route intravenous. To be noted: in vivo. An outline of the steps: (§3)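 Single 1-h constant-rate IV infusion. Venous plasma sampled predose and to 120 h (>2 y) or 96 h (<2 y), then stored at –20°C. Hydroxyitraconazole was measured by borate/isoamylalcohol-heptane extraction, HCl back-extraction, C18 HPLC and UV 263 nm, with a linear range of 5–5,000 ng/ml. Noncompartmental analysis: Cmax and tmax by inspection, AUC0-24 by trapezoidal rule.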

Data set [5] deals with Homo sapiens. The data set is described as follows: Tmax in infants of 0.6-2 yrs age at risk for fungal infection assessed as hydroxyitraconazole level at 2.5 mg/kg, iv in 0.1 g/kg hydroxypropyl-beta-cyclodextrin administered as single dose. Type of data set: ADME, organism-based. Also noted: dose 2.5 mg/kg, route intravenous. To be noted: in vivo. The method, boiled down: as §3

Data set [6] is described as follows: Half life in children of >2-6 yrs age at risk for fungal infection at 2.5 mg/kg, iv in 0.1 g/kg hydroxypropyl-beta-cyclodextrin administered as single dose. Format: ADME, organism-based. Also noted: dose 2.5 mg/kg, route intravenous. As to conditions: human, in vivo. An outline of the steps:
as §1

The nature of data set [7]: Cmax in children of >6-12 yrs age at risk for fungal infection at 2.5 mg/kg, iv in 0.1 g/kg hydroxypropyl-beta-cyclodextrin administered as single dose. Type of data set: ADME, organism-based. Also noted: dose 2.5 mg/kg, route intravenous. To be noted: human, in vivo. An outline of the steps: as §1
Data set [8] has as its system Homo sapiens. The data set is described as follows: Toxicity in human at risk for fungal infection assessed as occurrence of adverse events at 2.5 mg/kg, iv in 0.1 g/kg hydroxypropyl-beta-cyclodextrin administered as single dose. Format: organism-based. Also on record: dose 2.5 mg/kg, route intravenous. To be noted: in vivo. The method, boiled down: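 Safety was assessed by medical history, physical examination, complete blood count, serum chemistry, liver function tests and urinalysis. These were done before the single 1-h IV infusion and again at study completion. Subjects stayed at the study facility through 24 h postdose.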

A short description of data set [9]: Apparent volume of distribution in human at risk for fungal infection at 2.5 mg/kg, iv in 0.1 g/kg hydroxypropyl-beta-cyclodextrin administered as single dose. Type of data set: ADME, organism-based. Also on record: dose 2.5 mg/kg, route intravenous. As to conditions: in vivo. The method, boiled down: as §1
The nature of data set [10]: Half life in human at risk for fungal infection at 2.5 mg/kg, iv in 0.1 g/kg hydroxypropyl-beta-cyclodextrin administered as single dose. Type of data set: ADME, organism-based. Also on record: dose 2.5 mg/kg, route intravenous. To be noted: in vivo. The method, boiled down:
as §1

Data set [11] is described as follows: AUC (0 to 24 hrs) in adolescents of >12-16 yrs age at risk for fungal infection at 2.5 mg/kg, iv in 0.1 g/kg hydroxypropyl-beta-cyclodextrin administered as single dose. Format: ADME, organism-based. Also on record: time < 24 hr, dose 2.5 mg/kg, route intravenous. As to conditions: human, plasma. An outline of the steps:
as §1

In data set [12] the test system is Homo sapiens. The experiment in a line: Half life in children of >2-6 yrs age at risk for fungal infection assessed as hydroxyitraconazole level at 2.5 mg/kg, iv in 0.1 g/kg hydroxypropyl-beta-cyclodextrin administered as single dose. Type of data set: ADME, organism-based. As to conditions: in vivo. Also noted: dose 2.5 mg/kg, route intravenous. An outline of the steps: as §3

The test system of data set [13] is Homo sapiens. The experiment in a line: Half life in infants of 0.6-2 yrs age at risk for fungal infection assessed as hydroxyitraconazole level at 2.5 mg/kg, iv in 0.1 g/kg hydroxypropyl-beta-cyclodextrin administered as single dose. Type of data set: ADME, organism-based. Also on record: dose 2.5 mg/kg, route intravenous. As to conditions: in vivo. The method, boiled down:
as §3

Data set [14] has as its system Homo sapiens. The data set is described as follows: AUC (0 to 24 hrs) in infants of 0.6-2 yrs age at risk for fungal infection assessed as hydroxyitraconazole level at 2.5 mg/kg, iv in 0.1 g/kg hydroxypropyl-beta-cyclodextrin administered as single dose. Also noted: time < 24 hr, dose 2.5 mg/kg, route intravenous. As to conditions: in vivo. Type of data set: ADME, organism-based, Plasma. The method, boiled down:
as §3

Data set [15] is described as follows: Half life in adolescents of >12-16 yrs age at risk for fungal infection at 2.5 mg/kg, iv in 0.1 g/kg hydroxypropyl-beta-cyclodextrin administered as single dose. Format: ADME, organism-based. Also on record: dose 2.5 mg/kg, route intravenous. As to conditions: human, in vivo. An outline of the steps: as §1
The test system of data set [16] is Homo sapiens. The experiment in a line: Cmax in adolescents of >12-16 yrs age at risk for fungal infection assessed as hydroxyitraconazole level at 2.5 mg/kg, iv in 0.1 g/kg hydroxypropyl-beta-cyclodextrin administered as single dose. Format: ADME, organism-based. Also noted: dose 2.5 mg/kg, route intravenous. To be noted: in vivo. The method, boiled down:
as §3

Data set [17] is described as follows: Clearance in children of >6-12 yrs age at risk for fungal infection at 2.5 mg/kg, iv in 0.1 g/kg hydroxypropyl-beta-cyclodextrin administered as single dose. Format: ADME, organism-based. Also noted: dose 2.5 mg/kg, route intravenous. To be noted: human, in vivo. The method, boiled down: as §1
For data set [18], the system named is Homo sapiens. The experiment in a line: Cmax in children of >6-12 yrs age at risk for fungal infection assessed as hydroxyitraconazole level at 2.5 mg/kg, iv in 0.1 g/kg hydroxypropyl-beta-cyclodextrin administered as single dose. As to conditions: in vivo. Also noted: dose 2.5 mg/kg, route intravenous. Type of data set: ADME, organism-based. The method, boiled down:
as §2

The nature of data set [19]: Apparent volume of distribution in adolescents of >12-16 yrs age at risk for fungal infection at 2.5 mg/kg, iv in 0.1 g/kg hydroxypropyl-beta-cyclodextrin administered as single dose. Format: ADME, organism-based. Also on record: dose 2.5 mg/kg, route intravenous. As to conditions: human, in vivo. The method, boiled down: as §1
The nature of data set [20]: Apparent volume of distribution in infants of 0.6-2 yrs age at risk for fungal infection at 2.5 mg/kg, iv in 0.1 g/kg hydroxypropyl-beta-cyclodextrin administered as single dose. Format: ADME, organism-based. Also noted: dose 2.5 mg/kg, route intravenous. As to conditions: human, in vivo. An outline of the steps:
as §1

In data set [21] the test system is Homo sapiens. The data set is described as follows: Tmax in children of >6-12 yrs age at risk for fungal infection assessed as hydroxyitraconazole level at 2.5 mg/kg, iv in 0.1 g/kg hydroxypropyl-beta-cyclodextrin administered as single dose. Type of data set: ADME, organism-based. Also on record: dose 2.5 mg/kg, route intravenous. To be noted: in vivo. An outline of the steps:
as §3

The nature of data set [22]: Cmax in children of >2-6 yrs age at risk for fungal infection at 2.5 mg/kg, iv in 0.1 g/kg hydroxypropyl-beta-cyclodextrin administered as single dose. Also noted: dose 2.5 mg/kg, route intravenous. As to conditions: human, in vivo. Type of data set: ADME, organism-based. An outline of the steps: as §1

In the case of `CCC(C)n1ncn(-c2ccc(N3CCN(c4ccc(OCC5COC(Cn6cncn6)(c6ccc(Cl)cc6Cl)O5)cc4)CC3)cc2)c1=O` (configuration not stated) [ITRACONAZOLE], the AUC(0-t) at 24 h was 4920 ng·h/mL in [1] and 2670 ng·h/mL in data set [11]. Also, the clearance in data set [2] is 12.9 mL/min/kg; in [17], 10.3 mL/min/kg. Further, the peak concentration (Cmax) in data set [3] was 293 ng/mL; in data set [7] it was 785 ng/mL; in [16] it was 321 ng/mL; in [18], 277 ng/mL; in data set [22] it was 1550 ng/mL. Moreover, the Tmax in [4] came to 2.2 h; in data set [5] it was 4 h; in data set [21] it was 1.7 h. Besides, the results for the half-life in data set [6], in data set [10] and in [15] were 14 h, 20.2 h and 29 h, respectively. The Activity result in data set [8] is on record as “Toxic”. The values for the Vd in [9], in data set [19] and in [20] were 18.5 L/kg, 28.5 L/kg and 23.6 L/kg, respectively. Further, the t1/2 turned out to be 12.7 h in data set [12] and 16.6 h in [13]. Further, in data set [14], the AUC is 4155 ng·h/mL.
